Results as given in ChEMBL document CHEMBL1649420, “Identifying chelators for metalloprotein inhibitors using a fragment-based approach” (J Med Chem, 2011).

Assays:
[1] = biological target: T1, Polyunsaturated fatty acid 5-lipoxygenase (Homo sapiens) (UniProt P09917); assay: Inhibition of human recombinant 5-lipoxygenase at 1 mM after 10 mins by fluorescence assay
T1 sequence (whole entry): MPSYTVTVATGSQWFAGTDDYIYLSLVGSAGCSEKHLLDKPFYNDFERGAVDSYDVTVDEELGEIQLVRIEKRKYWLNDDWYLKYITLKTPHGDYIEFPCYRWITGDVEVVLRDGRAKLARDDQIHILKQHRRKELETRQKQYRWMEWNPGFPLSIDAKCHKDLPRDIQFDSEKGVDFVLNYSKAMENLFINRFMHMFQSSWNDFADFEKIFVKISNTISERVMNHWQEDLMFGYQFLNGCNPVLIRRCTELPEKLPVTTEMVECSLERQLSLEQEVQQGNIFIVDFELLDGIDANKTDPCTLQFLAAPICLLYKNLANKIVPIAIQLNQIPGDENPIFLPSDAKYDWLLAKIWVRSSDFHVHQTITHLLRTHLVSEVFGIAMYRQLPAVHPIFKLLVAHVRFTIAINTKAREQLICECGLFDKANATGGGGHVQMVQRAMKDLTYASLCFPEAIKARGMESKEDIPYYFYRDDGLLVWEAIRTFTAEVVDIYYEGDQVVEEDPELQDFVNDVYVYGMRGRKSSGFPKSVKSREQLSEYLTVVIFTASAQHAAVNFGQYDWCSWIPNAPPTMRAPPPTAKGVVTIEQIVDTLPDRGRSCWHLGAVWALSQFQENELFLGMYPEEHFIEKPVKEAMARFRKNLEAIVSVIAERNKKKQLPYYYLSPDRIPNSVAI

[2] = biological target: T2, Interstitial collagenase (Homo sapiens) (UniProt P03956); conditions: at 1 mM;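 also: recombinant human enzyme, with inhibition measured after 30 min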
T2 sequence (whole entry): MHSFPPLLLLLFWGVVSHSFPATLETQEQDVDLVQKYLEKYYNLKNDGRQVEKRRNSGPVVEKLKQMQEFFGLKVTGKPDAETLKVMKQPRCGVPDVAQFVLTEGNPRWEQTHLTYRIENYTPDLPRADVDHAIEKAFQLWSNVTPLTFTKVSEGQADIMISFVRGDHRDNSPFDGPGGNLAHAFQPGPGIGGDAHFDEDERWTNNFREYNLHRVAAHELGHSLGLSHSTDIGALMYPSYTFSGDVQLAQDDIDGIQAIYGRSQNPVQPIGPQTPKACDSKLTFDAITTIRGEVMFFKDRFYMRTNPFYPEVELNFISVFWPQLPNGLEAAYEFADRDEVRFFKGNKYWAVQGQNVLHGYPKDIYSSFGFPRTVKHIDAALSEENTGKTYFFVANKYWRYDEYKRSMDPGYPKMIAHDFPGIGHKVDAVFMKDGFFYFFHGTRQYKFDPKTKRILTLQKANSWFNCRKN

[3] = biological target: T3, Nitric oxide synthase, inducible (Mus musculus) (UniProt P29477); conditions: at 1 mM;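 also: recombinant enzyme, activity read out colorimetrically after 40 min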
T3 sequence (whole entry): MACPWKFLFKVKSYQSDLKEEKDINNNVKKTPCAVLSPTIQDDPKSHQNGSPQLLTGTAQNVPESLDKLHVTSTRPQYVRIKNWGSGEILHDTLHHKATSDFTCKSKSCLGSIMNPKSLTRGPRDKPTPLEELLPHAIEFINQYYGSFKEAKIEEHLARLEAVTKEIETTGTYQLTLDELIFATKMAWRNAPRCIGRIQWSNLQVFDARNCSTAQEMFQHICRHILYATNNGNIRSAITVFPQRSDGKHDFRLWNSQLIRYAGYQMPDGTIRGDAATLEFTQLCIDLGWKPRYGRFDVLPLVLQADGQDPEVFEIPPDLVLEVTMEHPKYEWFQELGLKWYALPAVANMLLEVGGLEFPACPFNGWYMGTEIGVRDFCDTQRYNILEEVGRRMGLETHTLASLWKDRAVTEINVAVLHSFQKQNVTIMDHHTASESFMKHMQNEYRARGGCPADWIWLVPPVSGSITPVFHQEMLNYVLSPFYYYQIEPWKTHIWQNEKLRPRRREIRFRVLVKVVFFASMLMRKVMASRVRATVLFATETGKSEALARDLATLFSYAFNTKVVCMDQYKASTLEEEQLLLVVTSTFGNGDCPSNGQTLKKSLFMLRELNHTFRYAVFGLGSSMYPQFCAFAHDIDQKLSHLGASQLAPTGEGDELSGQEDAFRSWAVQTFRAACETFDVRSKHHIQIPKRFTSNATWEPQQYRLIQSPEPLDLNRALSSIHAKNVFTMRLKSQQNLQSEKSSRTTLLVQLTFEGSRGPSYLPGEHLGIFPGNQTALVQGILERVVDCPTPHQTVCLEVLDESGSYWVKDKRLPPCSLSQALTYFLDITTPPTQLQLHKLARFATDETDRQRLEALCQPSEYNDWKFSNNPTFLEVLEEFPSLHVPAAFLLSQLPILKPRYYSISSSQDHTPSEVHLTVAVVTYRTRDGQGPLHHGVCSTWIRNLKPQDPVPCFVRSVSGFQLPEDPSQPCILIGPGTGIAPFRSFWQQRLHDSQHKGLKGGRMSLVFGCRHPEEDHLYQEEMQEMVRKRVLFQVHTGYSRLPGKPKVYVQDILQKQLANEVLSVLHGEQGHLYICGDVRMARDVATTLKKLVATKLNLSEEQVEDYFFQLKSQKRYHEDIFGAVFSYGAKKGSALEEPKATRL

[4] = biological target: Stromelysin-1 (Homo sapiens) (UniProt P08254); conditions: at 1 mM;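 also: recombinant enzyme, inhibition read after a 30 min incubation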
Sequence of Stromelysin-1 (Homo sapiens) (P08254 100-477 limits assumed): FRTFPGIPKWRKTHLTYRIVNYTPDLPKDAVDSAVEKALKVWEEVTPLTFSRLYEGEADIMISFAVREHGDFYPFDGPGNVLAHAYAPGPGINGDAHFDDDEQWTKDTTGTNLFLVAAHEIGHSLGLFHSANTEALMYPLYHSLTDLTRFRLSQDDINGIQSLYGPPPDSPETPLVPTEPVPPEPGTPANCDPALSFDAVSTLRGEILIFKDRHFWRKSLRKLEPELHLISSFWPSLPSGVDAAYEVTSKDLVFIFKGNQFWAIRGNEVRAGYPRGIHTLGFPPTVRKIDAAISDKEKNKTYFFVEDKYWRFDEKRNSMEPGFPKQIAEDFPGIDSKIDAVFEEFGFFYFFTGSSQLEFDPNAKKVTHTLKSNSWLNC

[5] = biological target: T4, Tyrosinase (Agaricus bisporus) (UniProt O42713); conditions: at 1 mM
T4 sequence (whole entry): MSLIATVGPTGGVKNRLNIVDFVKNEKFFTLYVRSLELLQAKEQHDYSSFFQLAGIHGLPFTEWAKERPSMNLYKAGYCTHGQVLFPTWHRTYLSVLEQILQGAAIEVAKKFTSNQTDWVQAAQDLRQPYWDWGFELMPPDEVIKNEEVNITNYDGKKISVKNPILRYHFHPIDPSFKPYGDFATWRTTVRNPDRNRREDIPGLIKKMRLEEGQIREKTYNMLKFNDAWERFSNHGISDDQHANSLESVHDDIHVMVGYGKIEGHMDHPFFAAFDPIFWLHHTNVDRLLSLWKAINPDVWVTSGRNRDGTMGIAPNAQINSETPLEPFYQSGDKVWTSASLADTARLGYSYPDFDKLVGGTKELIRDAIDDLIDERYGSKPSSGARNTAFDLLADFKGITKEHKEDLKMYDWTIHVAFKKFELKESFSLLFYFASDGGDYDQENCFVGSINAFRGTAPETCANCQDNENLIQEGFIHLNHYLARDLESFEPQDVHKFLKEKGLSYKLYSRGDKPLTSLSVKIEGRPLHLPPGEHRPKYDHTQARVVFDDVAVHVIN

[6] = biological target: T5, 72 kDa type IV collagenase (Homo sapiens, UniProt P08253); conditions: at 1 mM
Target sequence in this assay (P08253 110-660 limits assumed): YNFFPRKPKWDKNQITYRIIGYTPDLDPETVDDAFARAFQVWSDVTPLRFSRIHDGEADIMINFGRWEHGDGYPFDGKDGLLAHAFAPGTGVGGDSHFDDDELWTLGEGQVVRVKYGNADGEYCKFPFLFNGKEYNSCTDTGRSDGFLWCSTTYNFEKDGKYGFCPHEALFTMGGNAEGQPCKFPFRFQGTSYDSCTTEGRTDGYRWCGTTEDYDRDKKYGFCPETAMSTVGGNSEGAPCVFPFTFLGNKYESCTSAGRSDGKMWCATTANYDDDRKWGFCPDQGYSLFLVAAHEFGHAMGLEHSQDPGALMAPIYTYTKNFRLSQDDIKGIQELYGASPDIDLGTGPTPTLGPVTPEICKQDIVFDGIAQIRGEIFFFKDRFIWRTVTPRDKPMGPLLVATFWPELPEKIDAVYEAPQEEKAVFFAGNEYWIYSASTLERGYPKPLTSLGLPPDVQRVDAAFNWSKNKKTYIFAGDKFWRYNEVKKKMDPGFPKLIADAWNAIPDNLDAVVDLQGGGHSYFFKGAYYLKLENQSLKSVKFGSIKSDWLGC

[7] = biological target: T6, Polyunsaturated fatty acid 5-lipoxygenase (Homo sapiens, UniProt P09917); assay: Inhibition of human recombinant 5-lipoxygenase after 10 mins by fluorescence assay
T6 sequence (P09917 whole entry): T1 sequence (whole entry)

[8] = biological target: Matrix metalloproteinase-9 (Homo sapiens) (UniProt P14780); conditions: at 1 mM;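 also: recombinant human MMP9, activity read after 30 min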
Sequence of Matrix metalloproteinase-9 (Homo sapiens) (P14780 whole entry): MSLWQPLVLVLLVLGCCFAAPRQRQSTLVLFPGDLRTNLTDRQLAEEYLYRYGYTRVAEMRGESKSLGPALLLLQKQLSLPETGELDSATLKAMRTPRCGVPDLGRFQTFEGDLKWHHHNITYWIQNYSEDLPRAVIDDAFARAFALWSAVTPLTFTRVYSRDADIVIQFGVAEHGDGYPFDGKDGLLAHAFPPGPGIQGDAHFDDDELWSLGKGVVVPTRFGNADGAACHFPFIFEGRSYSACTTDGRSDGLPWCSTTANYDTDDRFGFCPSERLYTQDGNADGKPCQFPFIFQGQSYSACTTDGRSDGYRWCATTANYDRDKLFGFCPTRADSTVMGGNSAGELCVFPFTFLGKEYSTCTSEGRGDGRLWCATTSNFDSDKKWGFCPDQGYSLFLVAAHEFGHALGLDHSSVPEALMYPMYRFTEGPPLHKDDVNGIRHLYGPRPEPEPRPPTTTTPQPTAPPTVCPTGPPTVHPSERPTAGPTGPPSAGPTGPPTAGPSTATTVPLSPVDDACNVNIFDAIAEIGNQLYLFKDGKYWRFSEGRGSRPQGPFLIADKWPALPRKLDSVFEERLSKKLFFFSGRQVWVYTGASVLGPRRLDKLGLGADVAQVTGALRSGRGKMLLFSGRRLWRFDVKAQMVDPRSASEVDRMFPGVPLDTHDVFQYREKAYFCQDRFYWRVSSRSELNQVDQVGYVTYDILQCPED

[9] = biological target: Neutrophil collagenase (Homo sapiens) (UniProt P22894); conditions: at 1 mM;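 also: recombinant human MMP8 enzyme, percent inhibition read after 30 min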
Sequence of Neutrophil collagenase (Homo sapiens) (P22894 101-467 limits assumed): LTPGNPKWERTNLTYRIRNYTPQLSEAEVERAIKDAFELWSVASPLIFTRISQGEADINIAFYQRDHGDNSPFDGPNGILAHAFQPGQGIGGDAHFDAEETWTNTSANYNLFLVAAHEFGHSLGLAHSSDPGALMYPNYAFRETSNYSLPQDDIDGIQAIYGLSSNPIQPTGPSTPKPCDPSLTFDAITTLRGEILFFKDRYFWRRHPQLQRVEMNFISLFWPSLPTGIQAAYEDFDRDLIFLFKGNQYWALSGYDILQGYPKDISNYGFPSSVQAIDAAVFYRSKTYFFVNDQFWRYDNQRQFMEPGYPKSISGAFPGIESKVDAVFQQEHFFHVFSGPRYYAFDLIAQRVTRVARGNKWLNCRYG

[10] = biological target: T5, 72 kDa type IV collagenase; assay: Inhibition of human recombinant MMP2 after 30 mins
How it was run: (§1)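 Enzyme (1.16 U) preincubated 30 min at 37 °C with fragment in 50 mM HEPES, 10 mM CaCl2, 0.05% Brij-35, pH 7.5. Fluorogenic Mca peptide substrate (4 μM final) then added. Rate of fluorescence increase compared with no-inhibitor control (100%). Single-point 25 μM final for the 8-hydroxyquinoline sublibrary. IC50 fitted to dose-response curves from serial dilutions of DMSO stocks.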
Target sequence in this assay (P08253 whole entry): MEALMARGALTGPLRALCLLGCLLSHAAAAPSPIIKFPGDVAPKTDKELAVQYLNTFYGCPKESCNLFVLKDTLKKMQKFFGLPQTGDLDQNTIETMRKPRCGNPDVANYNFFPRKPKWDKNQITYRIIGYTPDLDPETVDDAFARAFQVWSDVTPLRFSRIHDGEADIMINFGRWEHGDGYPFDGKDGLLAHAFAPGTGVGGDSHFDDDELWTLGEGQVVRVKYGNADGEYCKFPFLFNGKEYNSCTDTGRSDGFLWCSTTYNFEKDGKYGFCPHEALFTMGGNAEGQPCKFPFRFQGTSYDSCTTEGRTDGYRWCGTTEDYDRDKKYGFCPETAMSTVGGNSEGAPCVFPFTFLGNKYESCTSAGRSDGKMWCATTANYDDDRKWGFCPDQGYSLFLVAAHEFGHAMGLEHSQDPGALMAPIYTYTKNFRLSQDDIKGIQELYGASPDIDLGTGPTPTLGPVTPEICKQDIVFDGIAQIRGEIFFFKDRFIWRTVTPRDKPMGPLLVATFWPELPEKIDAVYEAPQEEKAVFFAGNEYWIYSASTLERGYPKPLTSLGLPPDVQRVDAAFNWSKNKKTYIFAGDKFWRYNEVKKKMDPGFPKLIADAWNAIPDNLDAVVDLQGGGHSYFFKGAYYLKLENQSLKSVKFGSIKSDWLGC

[11] = biological target: T7, Lethal factor (Bacillus anthracis) (UniProt P15917); conditions: at 1 mM
T7 sequence (whole entry): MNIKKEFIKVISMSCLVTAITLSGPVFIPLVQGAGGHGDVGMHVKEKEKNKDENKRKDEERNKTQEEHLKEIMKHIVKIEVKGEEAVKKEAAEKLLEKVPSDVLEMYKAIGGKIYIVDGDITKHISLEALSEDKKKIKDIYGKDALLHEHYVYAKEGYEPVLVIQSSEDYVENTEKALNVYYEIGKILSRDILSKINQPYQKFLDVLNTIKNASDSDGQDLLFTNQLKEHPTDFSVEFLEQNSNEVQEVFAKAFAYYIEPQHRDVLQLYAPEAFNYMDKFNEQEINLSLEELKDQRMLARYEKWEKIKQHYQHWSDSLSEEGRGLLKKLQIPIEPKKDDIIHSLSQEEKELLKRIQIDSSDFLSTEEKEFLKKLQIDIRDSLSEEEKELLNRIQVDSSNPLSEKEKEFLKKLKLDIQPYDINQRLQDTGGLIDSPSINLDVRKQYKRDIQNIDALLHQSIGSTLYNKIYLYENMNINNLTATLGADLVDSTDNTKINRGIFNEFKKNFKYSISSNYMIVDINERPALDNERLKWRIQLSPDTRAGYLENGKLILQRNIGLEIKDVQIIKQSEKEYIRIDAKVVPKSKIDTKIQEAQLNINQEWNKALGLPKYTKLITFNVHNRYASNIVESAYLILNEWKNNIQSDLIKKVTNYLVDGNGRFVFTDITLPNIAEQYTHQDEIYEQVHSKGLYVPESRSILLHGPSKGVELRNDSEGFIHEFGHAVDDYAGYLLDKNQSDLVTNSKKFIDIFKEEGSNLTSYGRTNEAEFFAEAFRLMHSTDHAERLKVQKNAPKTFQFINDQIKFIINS

Tyrosinase = biological target: T8, Tyrosinase (Agaricus bisporus, UniProt O42713); assay: Inhibition of mushroom tyrosinase after 10 mins
T8 sequence (O42713 whole entry): T4 sequence (whole entry)

[12] = biological target: T5, 72 kDa type IV collagenase; assay: Inhibition of human recombinant MMP2 at 25 uM after 30 mins; how it was run: as §1
Target sequence in this assay (P08253 110-660 limits assumed): as the sequence (P08253 110-660 limits assumed) above

Lethal factor = biological target: T9, Lethal factor (Bacillus anthracis, UniProt P15917); assay: Inhibition of recombinant anthrax lethal factor after 30 mins by fluorescence assay
T9 sequence (P15917 whole entry): T7 sequence (whole entry)

SMILES	inhibition [1]	inhibition [2]	inhibition [4]	inhibition [6]	inhibition [8]	inhibition [9]	IC50 [10]	inhibition [12]	further results
O=C(O)c1cc(O)ccc1O [GENTISIC ACID]	86%	13%	-3%	0%	40%	1%			inhibition [3]: 24%; inhibition [5]: 96%; IC50 [7]: 75 µM
Oc1cccc2cccnc12 [OXYQUINOLINE]	61%	77%	83%	94%	78%	92%	130 µM		inhibition [3]: 8%; inhibition [11]: 56%
Cc1occc(=S)c1O	91%	98%	98%	100%	100%	101%			IC50 (Tyrosinase): 3.8 µM; inhibition [11]: 96%; inhibition [5]: 102%; IC50 [7]: 11 µM
O=C(O)c1cccc(=O)[nH]1									IC50 (Tyrosinase): 159 µM
O=S(=O)(Nc1ccc(O)c2ncccc12)c1ccc(-c2ccccc2)cc1							10.8 µM	> 65%	
O=S(=O)(Nc1ccc2cccnc2c1O)c1ccc(-c2ccccc2)cc1							3.9 µM	> 65%	
O=S(=O)(Nc1ccc2cccnc2c1O)c1cccs1							4.3 µM	> 65%	
O=S(=O)(Nc1ccc2cccnc2c1O)c1ccccc1							5.6 µM	> 65%	
O=S(=O)(Nc1ccc(O)c2ncccc12)c1cccs1							8.4 µM	> 65%	
O=S(=O)(Nc1ccc(O)c2ncccc12)c1ccc(F)cc1							7.2 µM	> 65%	
O=S(=O)(Nc1ccc2cccnc2c1O)c1ccc(F)cc1							3 µM	> 65%	
O=S(=O)(Nc1ccc(O)c2ncccc12)c1ccccc1							8.8 µM	> 65%	
Oc1coccc1=S	94%	99%	98%	100%	100%	102%	76 µM		IC50 (Lethal factor): 204 µM; inhibition [11]: 101%; inhibition [5]: 97%
Nc1cccc(C(=O)O)c1O	72%	69%	72%	70%	59%	67%	389 µM		inhibition [3]: 18%; inhibition [11]: 90%
